Measured values reported in PMC9796681 (British Journal of Clinical Pharmacology, 2022).
Values joined by “and” are separate entries in the source; they are usually repeats but may differ in a detail not shown here. Equal entries are not always repeated. “Also recorded” adds a separate entry of the source. Where two headings read alike, the source gives them in different places. One block for each compound: values may come before it.

Legend:
[1] = cited from earlier work
[2] = Population pharmacokinetic analysis; type: in vivo, human
In short: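 Healthy young subjects: single 80 mg dose, fasting, sampled predose to 102 h. Gout patients: 40-160 mg/day at steady state (≥7 days after dose change), up to four samples at 1–24 h post-dose. Plasma assayed by HPLC-fluorescence, LLQ 0.005 µg mL-1. Two-compartment model, first-order elimination; power covariate model normalised to median; shared random effect on availability (FVAR); food tested on ka and F.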

[3] = two-compartment model; gouty; cited from earlier work
[4] = one-compartment model; cited from earlier work
[5] = single dose 80 mg, healthy subjects

Compound: Cc1nc(-c2ccc(OCC(C)C)c(C#N)c2)sc1C(=O)O[C@@H]1O[C@H](C(=O)O)[C@@H](O)[C@H](O)[C@H]1O [Febuxostat glucuronide]
- proportion of the febuxostat dose as glucuronide, excreted by the kidneys ([1]; published data): about 40%

- BSV-CL/F, between-subject variability (coefficient of variation) ([2]; final model): 13.6% and 13.6 (37.4) %
- BSV-FVAR, common variability on oral availability ([2]; final model): 27.7 (21.2) %
- BSV-Vc/F, between-subject variability (coefficient of variation) ([2]; final model): 22% and 22.0 (35.4) %
- BSV-Vp/F, between-subject variability (coefficient of variation) ([2]; final model): 19.5% and 19.5 (58.2) %
- Covariate BMI (ϴ 7), power exponent on Vc/F ([2]; final model, body mass index, median 30.6 kg m^−2): 0.996
- Covariate food on ka ([2]; final model, fed status): −0.869
- Covariate food on oral availability ([2]; final model, fed status): −0.667
- reduction of absorption rate constant ka by food ([2]; final model, fed versus fasted): 87%
- reduction of oral availability (relative bioavailability) by food ([2]; final model, fed versus fasted): 67%
- RUV-CV%, residual unexplained variability ([2]; final model, proportional residual error): 39.9 (10.1) %
- absorption rate constant ka (ϴ 5), population mean ([2]; final two-compartment model): 3.6 h⁻¹ and 3.62 h⁻¹
- apparent peripheral volume of distribution Vp/F (ϴ 4), population mean ([2]; final two-compartment model): 19.4 L
- intercompartmental clearance Q (ϴ 3), population mean ([2]; final two-compartment model): 1.25 L/h
- Vd/F ([2]; human, plasma, oral): 32.8 L
Compound: Cc1nc(-c2ccc(OCC(C)C)c(C#N)c2)sc1C(=O)O [febuxostat]
- Residual CV [3]: 71%
- Vc/F, final estimate [3]: 32.2 L
- Vp/F, final estimate [3]: 22.2 L
- ka, absorption rate constant [3]: 13 h⁻¹
- ka, absorption rate constant [4]: 2.52 h⁻¹
- effect of mild and moderate hepatic impairment on the pharmacokinetics ([1]; Child-Pugh class A and B): no effect; also recorded: did not affect
- CL/F ([1]; Japanese subjects who had gout or were hyperuricaemic): 9.9 L/h
- reduction of apparent clearance by UGT polymorphisms ([1]; UGT six and 28 variants): 22%
- ka, value assumed ([1]; assumed by Hirai et al): 2.18 h⁻¹
- decline of plasma concentration over the dosage interval ([1]; dosage interval 24 h): up to 100 fold
- CL/F ([1]; healthy African Americans): 10.5 L/h
- CL/F ([1]; healthy Chinese subjects): 5.3 Lh^−1
- effect of food on the extent of absorption (AUC0-48) ([1]; healthy subjects, 48 h): negligible effect; also recorded: reduce the rate but not the extent of absorption
- cleared by phase I metabolism (oxidation) ([1]; healthy subjects): ~ 35%
- cleared by phase II metabolism (glucuronidation) ([1]; healthy subjects): ~ 40%
- febuxostat eliminated from plasma in the first 9 h post-dose ([1]; healthy subjects): 81%
- reduction in AUC0-24 with food ([1]; healthy subjects): 20%
- reduction in C max with food ([1]; healthy subjects): 50%
- mean initial half-life [1, 5]: 2 h
- mean terminal half-life [1, 5]: 14 h
